The results in this text go back to ChEMBL document CHEMBL5661979, “Pharmacological inhibition of BMK1 suppresses tumor growth through promyelocytic leukemia protein” (Cancer Cell, 2010).

In assay [1] the target is Cyclin-dependent kinase 13 (Homo sapiens, UniProt Q14004). As to the kind of experiment: Inhibition of CHED in human HeLa cells lysate at 50 uM pre incubated for 15 mins followed by ADP acyl phosphate probe addition and measured after 10 mins by LC-MS/MS analysis relative to control. The format is subcellular. The note with it: time 25.0 min. In outline:
(§1)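 KiNativ profiling in HeLa lysate (5 mg/mL total protein). Lysate incubated 15 min with inhibitor at 50, 10, 2, 0.8 or 0 μM. ATP or ADP acylphosphate probe then added (5 μM final) and reacted 10 min. Reaction stopped with urea and analysed by targeted MS, using up to four fragment ions per kinase peptide-probe conjugate. % inhibition taken against untreated lysate. Run in duplicate.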

For assay [2], the target named is Interleukin-1 receptor-associated kinase 1 (Homo sapiens, UniProt P51617). As to the kind of experiment: Inhibition of IRAK1 in human HeLa cells lysate at 2 uM pre incubated for 15 mins followed by ATP acyl phosphate probe addition and measured after 10 mins by LC-MS/MS analysis relative to control. The assay is classed as subcellular. The note with it: time 25.0 min.

The target in assay [3] is Peripheral plasma membrane protein CASK (Homo sapiens, UniProt O14936). Nature of the assay: Inhibition of CASK in human HeLa cells lysate pre incubated for 15 mins followed by ADP acyl phosphate probe addition and measured after 10 mins by LC-MS/MS analysis. The assay is classed as subcellular. In outline:
as §1

Assay [4] deals with Serine/threonine-protein kinase PRP4 homolog (Homo sapiens, UniProt Q13523). Nature of the assay: Inhibition of PRP4 in human HeLa cells lysate pre incubated for 15 mins followed by ATP acyl phosphate probe addition and measured after 10 mins by LC-MS/MS analysis. The format is subcellular.
Sequence of Serine/threonine-protein kinase PRP4 homolog (Q13523 whole entry): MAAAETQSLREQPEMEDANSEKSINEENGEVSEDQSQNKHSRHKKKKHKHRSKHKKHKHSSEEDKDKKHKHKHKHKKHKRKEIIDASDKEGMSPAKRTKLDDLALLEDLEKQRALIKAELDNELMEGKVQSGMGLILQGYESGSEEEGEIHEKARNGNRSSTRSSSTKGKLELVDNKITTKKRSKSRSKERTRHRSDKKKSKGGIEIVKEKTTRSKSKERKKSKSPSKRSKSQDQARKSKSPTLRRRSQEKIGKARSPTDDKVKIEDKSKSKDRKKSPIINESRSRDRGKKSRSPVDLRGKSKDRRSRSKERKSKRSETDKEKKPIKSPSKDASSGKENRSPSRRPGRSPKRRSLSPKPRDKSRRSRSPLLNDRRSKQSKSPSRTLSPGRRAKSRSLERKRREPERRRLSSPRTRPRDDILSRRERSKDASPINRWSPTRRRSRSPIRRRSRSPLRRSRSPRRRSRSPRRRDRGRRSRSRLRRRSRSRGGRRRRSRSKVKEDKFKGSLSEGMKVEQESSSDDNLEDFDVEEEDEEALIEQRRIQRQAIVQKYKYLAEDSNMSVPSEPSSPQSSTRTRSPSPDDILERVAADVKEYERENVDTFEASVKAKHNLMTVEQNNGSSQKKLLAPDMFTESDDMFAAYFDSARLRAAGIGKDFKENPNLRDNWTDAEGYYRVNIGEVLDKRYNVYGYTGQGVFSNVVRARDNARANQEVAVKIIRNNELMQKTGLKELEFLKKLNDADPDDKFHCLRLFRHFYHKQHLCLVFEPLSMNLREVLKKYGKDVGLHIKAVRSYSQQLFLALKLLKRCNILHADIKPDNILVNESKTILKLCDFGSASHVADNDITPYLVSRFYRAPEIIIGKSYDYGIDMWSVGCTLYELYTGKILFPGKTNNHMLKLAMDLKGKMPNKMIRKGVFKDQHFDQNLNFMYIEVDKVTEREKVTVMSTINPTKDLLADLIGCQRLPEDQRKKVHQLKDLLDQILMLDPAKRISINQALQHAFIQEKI
Assay [5] deals with Dual specificity protein kinase CLK3 (Homo sapiens, UniProt P49761). Nature of the assay: Inhibition of CLK3 in human HeLa cells lysate pre incubated for 15 mins followed by ADP acyl phosphate probe addition and measured after 10 mins by LC-MS/MS analysis. The format is subcellular.
Sequence of Dual specificity protein kinase CLK3 (P49761 whole entry): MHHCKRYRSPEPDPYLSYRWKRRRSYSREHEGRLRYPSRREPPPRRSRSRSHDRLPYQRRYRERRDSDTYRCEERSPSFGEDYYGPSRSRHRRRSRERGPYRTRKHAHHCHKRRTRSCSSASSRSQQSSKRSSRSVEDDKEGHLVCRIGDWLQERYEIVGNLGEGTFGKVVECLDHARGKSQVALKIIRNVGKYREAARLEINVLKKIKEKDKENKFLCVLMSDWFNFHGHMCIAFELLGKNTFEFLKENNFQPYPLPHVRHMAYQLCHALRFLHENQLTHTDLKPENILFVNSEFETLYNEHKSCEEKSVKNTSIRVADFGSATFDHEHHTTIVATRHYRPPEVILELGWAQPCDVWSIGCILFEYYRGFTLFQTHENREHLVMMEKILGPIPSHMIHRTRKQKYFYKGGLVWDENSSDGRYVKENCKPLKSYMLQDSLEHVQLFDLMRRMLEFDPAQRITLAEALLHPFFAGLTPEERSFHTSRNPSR
Assay [6] can be described thus: Inhibition of MAP3K5/MAP3K6/MAP3K15 in human HeLa cells lysate pre incubated for 15 mins followed by ATP acyl phosphate probe addition and measured after 10 mins by LC-MS/MS analysis. The assay is classed as subcellular.
Assay [7] deals with RAC-alpha serine/threonine-protein kinase (Homo sapiens, UniProt P31749). As to the kind of experiment: Inhibition of AKT1 in human HeLa cells lysate pre incubated for 15 mins followed by ATP acyl phosphate probe addition and measured after 10 mins by LC-MS/MS analysis. The format is subcellular. The method, boiled down: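 HeLa cell lysates (5 mg/mL total protein) were preincubated with inhibitor at 0, 0.8, 2, 10 or 50 μM for 15 min. ATP or ADP acylphosphate probe was then added (5 μM final) for 10 min, and reactions were stopped with urea. Up to four fragment ions per kinase probe-peptide were quantified by targeted MS. % inhibition was taken relative to untreated lysate. Run in duplicate.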
Sequence of RAC-alpha serine/threonine-protein kinase (P31749 whole entry, the tested form may be a part): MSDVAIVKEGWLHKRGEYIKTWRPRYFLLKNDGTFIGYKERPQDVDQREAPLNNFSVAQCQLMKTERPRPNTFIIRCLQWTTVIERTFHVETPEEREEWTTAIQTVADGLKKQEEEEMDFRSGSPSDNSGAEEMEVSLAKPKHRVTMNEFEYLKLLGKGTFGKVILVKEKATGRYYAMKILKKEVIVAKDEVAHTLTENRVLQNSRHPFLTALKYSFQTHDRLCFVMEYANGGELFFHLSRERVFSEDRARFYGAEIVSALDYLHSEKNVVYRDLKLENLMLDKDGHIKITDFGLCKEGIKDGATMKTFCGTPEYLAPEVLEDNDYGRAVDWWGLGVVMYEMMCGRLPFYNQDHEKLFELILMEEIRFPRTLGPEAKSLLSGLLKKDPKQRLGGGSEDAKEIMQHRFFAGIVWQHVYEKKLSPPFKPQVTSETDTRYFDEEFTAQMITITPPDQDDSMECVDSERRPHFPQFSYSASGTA

Assay [8] deals with Cyclin-dependent kinase 7 (Homo sapiens, UniProt P50613). As to the kind of experiment: Inhibition of CDK7 in human HeLa cells lysate pre incubated for 15 mins followed by ATP acyl phosphate probe addition and measured after 10 mins by LC-MS/MS analysis. The format is subcellular. The method, boiled down: as §1
Sequence of Cyclin-dependent kinase 7 (P50613 whole entry): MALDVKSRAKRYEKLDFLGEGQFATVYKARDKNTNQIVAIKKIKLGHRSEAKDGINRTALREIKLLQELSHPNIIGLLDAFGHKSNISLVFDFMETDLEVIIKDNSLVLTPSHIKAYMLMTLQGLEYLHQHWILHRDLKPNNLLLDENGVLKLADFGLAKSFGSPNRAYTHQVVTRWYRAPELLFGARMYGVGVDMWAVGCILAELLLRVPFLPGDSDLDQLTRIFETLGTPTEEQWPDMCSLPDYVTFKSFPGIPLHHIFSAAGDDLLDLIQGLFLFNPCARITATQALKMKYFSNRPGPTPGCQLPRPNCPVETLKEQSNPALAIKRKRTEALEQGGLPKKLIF
Assay [9] concerns the target T1, Dual specificity mitogen-activated protein kinase kinase 5 (Homo sapiens) (UniProt Q13163).
T1 sequence (whole entry): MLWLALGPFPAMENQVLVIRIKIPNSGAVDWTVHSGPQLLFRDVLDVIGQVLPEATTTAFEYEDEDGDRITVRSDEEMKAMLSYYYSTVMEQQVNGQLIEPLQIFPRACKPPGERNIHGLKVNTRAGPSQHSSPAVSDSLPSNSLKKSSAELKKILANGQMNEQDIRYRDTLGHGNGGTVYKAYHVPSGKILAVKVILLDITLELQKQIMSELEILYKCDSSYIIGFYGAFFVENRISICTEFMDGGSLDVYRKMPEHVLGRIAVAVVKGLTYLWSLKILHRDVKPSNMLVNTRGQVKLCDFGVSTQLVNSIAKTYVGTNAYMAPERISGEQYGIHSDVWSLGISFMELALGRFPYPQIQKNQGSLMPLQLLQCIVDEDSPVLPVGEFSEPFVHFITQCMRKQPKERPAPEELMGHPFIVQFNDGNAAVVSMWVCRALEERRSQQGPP
As to the kind of experiment: Inhibition of MAP2K5 in human HeLa cells lysate at 10 uM pre incubated for 15 mins followed by ADP acyl phosphate probe addition and measured after 10 mins by LC-MS/MS analysis relative to control. The format is subcellular. The note with it: time 25.0 min.

The target in assay [10] is Serine/threonine-protein kinase Sgk1 (Homo sapiens, UniProt O00141). As to the kind of experiment: Inhibition of SGK1 in human HeLa cells lysate pre incubated for 15 mins followed by ADP acyl phosphate probe addition and measured after 10 mins by LC-MS/MS analysis. The format is subcellular.
Sequence of Serine/threonine-protein kinase Sgk1 (O00141 whole entry): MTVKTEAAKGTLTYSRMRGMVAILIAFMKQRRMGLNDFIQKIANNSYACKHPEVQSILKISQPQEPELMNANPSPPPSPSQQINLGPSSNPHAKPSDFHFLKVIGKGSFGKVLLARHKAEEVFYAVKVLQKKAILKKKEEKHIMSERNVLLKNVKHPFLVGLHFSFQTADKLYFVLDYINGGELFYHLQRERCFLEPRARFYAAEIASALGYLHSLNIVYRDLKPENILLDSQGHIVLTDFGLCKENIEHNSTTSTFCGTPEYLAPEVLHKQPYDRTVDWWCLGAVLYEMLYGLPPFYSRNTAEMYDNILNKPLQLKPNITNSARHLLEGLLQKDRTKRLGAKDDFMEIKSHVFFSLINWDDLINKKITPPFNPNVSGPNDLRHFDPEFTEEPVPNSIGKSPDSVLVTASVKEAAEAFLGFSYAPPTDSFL
In assay [11] the target is Cyclin-dependent kinase 5 (Homo sapiens, UniProt Q00535). As to the kind of experiment: Inhibition of CDK5 in human HeLa cells lysate pre incubated for 15 mins followed by ADP acyl phosphate probe addition and measured after 10 mins by LC-MS/MS analysis. The assay is classed as subcellular. In outline: as §1
In assay [12] the target is T2, Cyclin-dependent kinase 9 (Homo sapiens, UniProt P50750). Nature of the assay: Inhibition of CDK9 in human HeLa cells lysate at 2 uM pre incubated for 15 mins followed by ADP acyl phosphate probe addition and measured after 10 mins by LC-MS/MS analysis relative to control. The assay is classed as subcellular. The note with it: time 25.0 min. The method, boiled down:
as §1

A further assay addresses Scaffold protein ILK (Homo sapiens, UniProt Q13418). As to the kind of experiment: Inhibition of ILK in human HeLa cells lysate pre incubated for 15 mins followed by ATP acyl phosphate probe addition and measured after 10 mins by LC-MS/MS analysis. The format is subcellular.
In assay [13] the target is T2, Cyclin-dependent kinase 9. As to the kind of experiment: Inhibition of CDK9 in human HeLa cells lysate at 10 uM pre incubated for 15 mins followed by ATP acyl phosphate probe addition and measured after 10 mins by LC-MS/MS analysis relative to control. The format is subcellular. The note with it: time 25.0 min. In outline: as §1
Assay [14] addresses T3, EKC/KEOPS complex subunit TP53RK (Homo sapiens) (UniProt Q96S44).
T3 sequence (whole entry): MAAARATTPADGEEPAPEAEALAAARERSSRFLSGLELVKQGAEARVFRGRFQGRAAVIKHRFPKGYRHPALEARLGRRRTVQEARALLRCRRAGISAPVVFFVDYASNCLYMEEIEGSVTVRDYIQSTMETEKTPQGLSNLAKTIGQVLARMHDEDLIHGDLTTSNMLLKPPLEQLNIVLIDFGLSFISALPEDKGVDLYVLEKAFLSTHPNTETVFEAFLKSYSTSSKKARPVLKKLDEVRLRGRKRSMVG
Nature of the assay: Inhibition of PRPK in human HeLa cells lysate at 10 uM pre incubated for 15 mins followed by ADP acyl phosphate probe addition and measured after 10 mins by LC-MS/MS analysis relative to control. The assay is classed as subcellular. The note with it: time 25.0 min.

Assay [15] has as its target T4, Ribosomal protein S6 kinase alpha-1 (Homo sapiens, UniProt Q15418). As to the kind of experiment: Inhibition of RSK1 domain 2 K2 site in human HeLa cells lysate at 50 uM pre incubated for 15 mins followed by ADP acyl phosphate probe addition and measured after 10 mins by LC-MS/MS analysis relative to control. The assay is classed as subcellular. The note with it: time 25.0 min.

For assay [16], the target named is Serine/threonine-protein kinase PLK4 (Homo sapiens) (UniProt O00444). As to the kind of experiment: Inhibition of PLK4 (unknown origin) assessed as remaining activity at 10 uM by ATP-competition binding assay relative to control.
Sequence of Serine/threonine-protein kinase PLK4 (Homo sapiens) (O00444 whole entry, the tested form may be a part): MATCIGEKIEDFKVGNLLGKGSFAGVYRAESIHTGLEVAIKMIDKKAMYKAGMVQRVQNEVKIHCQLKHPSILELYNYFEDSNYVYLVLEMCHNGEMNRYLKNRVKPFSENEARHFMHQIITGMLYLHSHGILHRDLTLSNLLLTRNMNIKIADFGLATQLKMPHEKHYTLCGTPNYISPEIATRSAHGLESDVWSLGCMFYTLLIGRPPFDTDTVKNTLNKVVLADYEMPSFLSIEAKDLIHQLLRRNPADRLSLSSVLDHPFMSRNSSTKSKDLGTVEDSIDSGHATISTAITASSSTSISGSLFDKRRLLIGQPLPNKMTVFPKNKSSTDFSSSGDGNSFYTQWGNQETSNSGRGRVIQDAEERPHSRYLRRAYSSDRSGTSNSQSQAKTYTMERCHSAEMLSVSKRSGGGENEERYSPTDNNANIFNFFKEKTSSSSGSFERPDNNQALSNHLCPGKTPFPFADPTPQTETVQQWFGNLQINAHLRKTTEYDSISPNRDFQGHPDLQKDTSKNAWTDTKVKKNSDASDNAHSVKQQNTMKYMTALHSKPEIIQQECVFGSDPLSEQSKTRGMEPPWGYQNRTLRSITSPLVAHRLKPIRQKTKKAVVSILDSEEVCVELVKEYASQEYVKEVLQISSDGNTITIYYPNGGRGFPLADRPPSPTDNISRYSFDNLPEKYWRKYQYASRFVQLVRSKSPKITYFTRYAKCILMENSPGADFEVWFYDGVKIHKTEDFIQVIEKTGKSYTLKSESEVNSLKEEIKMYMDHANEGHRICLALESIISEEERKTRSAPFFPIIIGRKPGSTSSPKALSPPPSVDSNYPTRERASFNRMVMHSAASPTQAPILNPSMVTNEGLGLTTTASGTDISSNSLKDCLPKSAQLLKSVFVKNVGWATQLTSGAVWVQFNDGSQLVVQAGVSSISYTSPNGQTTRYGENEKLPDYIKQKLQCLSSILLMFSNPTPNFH
Assay [17] has as its target T4, Ribosomal protein S6 kinase alpha-1. Nature of the assay: Inhibition of RSK1 domain 2 K1 site in human HeLa cells lysate at 50 uM pre incubated for 15 mins followed by ADP acyl phosphate probe addition and measured after 10 mins by LC-MS/MS analysis relative to control. The assay is classed as subcellular. The note with it: time 25.0 min.

T2 sequence (P50750 whole entry): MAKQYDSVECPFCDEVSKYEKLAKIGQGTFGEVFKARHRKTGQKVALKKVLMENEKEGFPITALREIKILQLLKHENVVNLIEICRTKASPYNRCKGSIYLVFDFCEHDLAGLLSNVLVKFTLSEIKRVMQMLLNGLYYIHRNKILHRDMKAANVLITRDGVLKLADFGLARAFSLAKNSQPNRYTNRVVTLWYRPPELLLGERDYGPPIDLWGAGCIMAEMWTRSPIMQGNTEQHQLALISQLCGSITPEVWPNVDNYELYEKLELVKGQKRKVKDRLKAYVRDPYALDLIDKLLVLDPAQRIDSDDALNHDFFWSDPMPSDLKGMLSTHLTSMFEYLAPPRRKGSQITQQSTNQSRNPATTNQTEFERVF
T4 sequence (Q15418 whole entry, the tested form may be a part): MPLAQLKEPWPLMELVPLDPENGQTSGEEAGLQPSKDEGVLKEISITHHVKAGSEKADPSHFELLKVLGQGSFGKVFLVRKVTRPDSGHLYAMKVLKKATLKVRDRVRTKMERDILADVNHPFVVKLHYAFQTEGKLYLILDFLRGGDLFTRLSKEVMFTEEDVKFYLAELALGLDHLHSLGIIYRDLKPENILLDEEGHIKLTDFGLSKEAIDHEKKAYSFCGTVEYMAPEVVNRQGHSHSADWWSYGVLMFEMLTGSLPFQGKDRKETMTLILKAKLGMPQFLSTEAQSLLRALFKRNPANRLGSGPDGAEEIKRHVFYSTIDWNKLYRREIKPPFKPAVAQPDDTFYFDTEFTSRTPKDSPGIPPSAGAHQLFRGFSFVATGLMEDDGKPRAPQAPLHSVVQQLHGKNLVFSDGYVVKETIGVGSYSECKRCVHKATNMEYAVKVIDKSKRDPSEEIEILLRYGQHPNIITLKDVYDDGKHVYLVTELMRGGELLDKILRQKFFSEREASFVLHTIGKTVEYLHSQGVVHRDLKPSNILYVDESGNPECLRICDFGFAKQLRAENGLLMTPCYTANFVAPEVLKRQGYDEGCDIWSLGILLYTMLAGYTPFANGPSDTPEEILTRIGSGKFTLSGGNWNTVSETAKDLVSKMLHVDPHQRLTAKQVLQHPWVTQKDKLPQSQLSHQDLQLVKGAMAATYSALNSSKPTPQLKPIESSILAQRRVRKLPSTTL

With `CCOc1cc(N2CCC(O)CC2)ccc1Nc1ncc2c(n1)N(C)c1ccccc1C(=O)N2C`, the inhibition in assay [1] was 12%; in [2], 2.6%; in [9], -9.9%; in assay [12] it was 0.8%; in assay [13], -4.1%; in assay [14], 13.5%. Also, the inhibition in assay [15] came to 65.6%; in [17], 63.8%. Besides, the IC50 in assay [3], in [4], in assay [5], in assay [6], in assay [7] and in assay [8] was more than 50 µM each time. The 50% inhibitory concentration (IC50) (in [10]; in assay [11]; against Scaffold protein ILK) was more than 50 µM in each case. In addition, the Activity in assay [16] is 2.8%.
